Measurements published in ChEMBL document CHEMBL4130635, “2,4-Diaminoquinazolines as Dual Toll-like Receptor (TLR) 7/8 Modulators for the Treatment of Hepatitis B Virus” (J Med Chem, 2018).
The source made the active and inactive calls. No cut-off for these calls is given here.

Tests used:
[1] = AUC (0 to last) in C57BL/6J mouse liver at 3 mg/kg, po by LC-MS analysis; type: ADME, organism-based; conditions: in vivo
How it was run: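 Healthy C57BL/6 mice were dosed once by mouth at 0.3, 1, 3, 10 or 30 mg/kg in 20% HP-β-CD, in groups of 15 per dose. Three mice per group were sacrificed at 0.5, 1, 2, 4 or 7 h, and plasma and liver compound levels were measured by LC–MS. Values were rounded to whole numbers.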

[2] = test system: Cynomolgus monkey; experiment: Proinflammatory activity in cynomolgus monkey plasma assessed as TNFalpha levels at 3 mg/kg, po after 24 hrs by Luminex assay (reference value: 285 pg/ml); type: functional, Macaca fascicularis
[3] = test system: Cynomolgus monkey; experiment: Activation of monocytes in cynomolgus monkey plasma assessed as upregulation of MIP1 levels at 30 mg/kg, po after 24 hrs by Luminex assay (reference value: 37 pg/ml); type: functional, Macaca fascicularis
[4] = test system: Liver; experiment: Anti-inflammatory activity in C57BL/6J mouse liver assessed as IL-10 levels at 0.3 mg/kg, po by multiplex assay (reference value: 2 pg/g); type: functional
How it was run: (§1)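 Mice (C57BL/6) got a single oral dose of 0.3–30 mg/kg in 20% HP-β-CD, in groups of 15. Three per group were sacrificed at 0.5, 1, 2, 4 or 7 h, and liver cytokines were measured by multiplex. Values were rounded to the nearest multiple of 5.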

[5] = target: D(1A) dopamine receptor (Homo sapiens, UniProt P21728); experiment: Inhibition of dopamine D1 receptor (unknown origin)
[6] = test system: Liver; experiment: Proinflammatory activity in C57BL/6J mouse liver assessed as TNFalpha levels at 1 mg/kg, po by multiplex assay (reference value: 15 pg/g); type: functional, organism-based
[7] = test system: Hepatocyte; experiment: Toxicity in human primary hepatocytes infected with HBV genotype C for 12 days followed by exposure to conditioned supernatant from at 5 uM compound treated PBMCs assessed as increase in AST level measured after 42 days relative to untreated control; type: cell-based; conditions: 1008 h
[8] = target: T1, TLR7 and TLR8 (Homo sapiens) (UniProt Q9NYK1+Q9NR97); experiment: Agonist activity at TLR7/8 in human PBMCs co-cultured with primary human hepatocytes infected with HBV genotype C for 12 days assessed as increase in IFNalpha2 levels up to 5 uM measured after 42 days
[9] = target: T1, TLR7 and TLR8 (Homo sapiens); experiment: Agonist activity at TLR7/8 in human PBMCs co-cultured with primary human hepatocytes infected with HBV genotype C for 12 days assessed as increase in IL-12p70 levels up to 5 uM measured after 42 days
[10] = test system: Liver; experiment: Anti-inflammatory activity in C57BL/6J mouse liver assessed as IL-10 levels at 1 mg/kg, po by multiplex assay (reference value: 2 pg/g); type: functional; how it was run: as §1
[11] = target: T1, TLR7 and TLR8 (Homo sapiens); experiment: Agonist activity at TLR7/8 in human PBMCs co-cultured with primary human hepatocytes infected with HBV genotype C for 12 days assessed as increase in CXCL10 levels up to 5 uM measured after 42 days
[12] = Protein binding in mouse plasma fraction at 5 uM after 4.5 hrs LC-MS/MS-based rapid equilibrium dialysis method; type: ADME, cell-free; conditions: read-out: PPB (converted)
[13] = test system: Cynomolgus monkey; experiment: Effect on cytokine profile in cynomolgus monkey plasma assessed as IP10 levels at 1 mg/kg, po after 24 hrs by Luminex assay (reference value: 18.5 pg/ml); type: functional, Macaca fascicularis
How it was run: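 Healthy cynomolgus monkeys given single oral doses of 1, 3, 9 and 30 mg/kg, with a 2-week wash-out planned between doses. Systemic cytokine levels in plasma were sampled at 0.5, 1, 2, 4, 9 and 24 h postdose.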

[14] = test system: Liver; experiment: Effect on cytokine profile in C57BL/6J mouse liver assessed as IFNgamma levels at 30 mg/kg, po by multiplex assay; type: functional
How it was run: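 Single oral gavage in 20% HP-β-CD to healthy C57BL/6 mice, groups of 15 at 0.3, 1, 3, 10 or 30 mg/kg. Three mice per group sacrificed at 0.5, 1, 2, 4 or 7 h. Plasma and liver cytokines by multiplex, maximum level reported, rounded to nearest multiple of 5.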

[15] = target: T2, Toll-like receptor 7 (Homo sapiens) (UniProt Q9NYK1); experiment: Agonist activity at human TLR7 expressed in HEK293 cells assessed as induction of receptor activation incubated for 6 hrs by NF-kappaB-luciferase reporter gene assay; type: cell-based
T2 sequence (whole entry): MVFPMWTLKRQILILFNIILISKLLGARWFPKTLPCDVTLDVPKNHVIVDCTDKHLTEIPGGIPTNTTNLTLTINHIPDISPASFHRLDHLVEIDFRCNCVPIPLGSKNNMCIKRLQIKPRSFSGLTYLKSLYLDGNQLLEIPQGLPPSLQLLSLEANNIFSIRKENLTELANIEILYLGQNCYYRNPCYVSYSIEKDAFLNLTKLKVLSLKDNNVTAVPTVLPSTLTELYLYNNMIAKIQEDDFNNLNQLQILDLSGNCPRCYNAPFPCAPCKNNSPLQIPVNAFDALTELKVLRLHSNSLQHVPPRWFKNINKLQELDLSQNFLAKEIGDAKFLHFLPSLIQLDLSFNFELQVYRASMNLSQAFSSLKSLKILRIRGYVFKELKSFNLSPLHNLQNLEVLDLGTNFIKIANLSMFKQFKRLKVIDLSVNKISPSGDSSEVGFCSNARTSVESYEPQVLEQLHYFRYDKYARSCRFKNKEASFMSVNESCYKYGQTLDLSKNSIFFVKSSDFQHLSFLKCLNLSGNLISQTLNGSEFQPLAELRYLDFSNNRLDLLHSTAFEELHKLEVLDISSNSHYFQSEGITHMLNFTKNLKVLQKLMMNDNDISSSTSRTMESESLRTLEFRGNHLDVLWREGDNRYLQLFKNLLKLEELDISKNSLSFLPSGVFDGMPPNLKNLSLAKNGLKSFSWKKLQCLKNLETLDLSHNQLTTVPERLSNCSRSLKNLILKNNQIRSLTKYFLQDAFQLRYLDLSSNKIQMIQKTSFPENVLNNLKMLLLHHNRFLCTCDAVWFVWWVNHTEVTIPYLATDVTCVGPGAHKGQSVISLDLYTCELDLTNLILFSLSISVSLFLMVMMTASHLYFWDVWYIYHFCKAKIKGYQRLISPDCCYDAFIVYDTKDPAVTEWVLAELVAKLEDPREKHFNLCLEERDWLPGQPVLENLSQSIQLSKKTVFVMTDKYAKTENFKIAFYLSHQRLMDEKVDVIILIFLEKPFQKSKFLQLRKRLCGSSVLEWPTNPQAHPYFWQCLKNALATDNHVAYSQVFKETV
How it was run: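 HEK cell-based assay using a wild-type TLR7 expression vector; a parallel TLR8 vector construct served for selectivity. Results are expressed as lowest effective concentration (LEC), averaged over independent experiments where determined two or more times. A separate HEK 293 cytotoxicity (TOX) assay gave CC50 alongside.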

[16] = test system: Cynomolgus monkey; experiment: Anti-inflammatory activity in cynomolgus monkey plasma assessed as IL-10 levels at 3 mg/kg, po after 24 hrs by Luminex assay (reference value: 195 pg/ml); type: functional, Macaca fascicularis
[17] = target: T1, TLR7 and TLR8 (Homo sapiens); experiment: Agonist activity at TLR7/8 in human PBMCs co-cultured with primary human hepatocytes infected with HBV genotype C for 12 days assessed as increase in IL-12p40 levels up to 5 uM measured after 42 days

Sequence of D(1A) dopamine receptor (P21728 whole entry): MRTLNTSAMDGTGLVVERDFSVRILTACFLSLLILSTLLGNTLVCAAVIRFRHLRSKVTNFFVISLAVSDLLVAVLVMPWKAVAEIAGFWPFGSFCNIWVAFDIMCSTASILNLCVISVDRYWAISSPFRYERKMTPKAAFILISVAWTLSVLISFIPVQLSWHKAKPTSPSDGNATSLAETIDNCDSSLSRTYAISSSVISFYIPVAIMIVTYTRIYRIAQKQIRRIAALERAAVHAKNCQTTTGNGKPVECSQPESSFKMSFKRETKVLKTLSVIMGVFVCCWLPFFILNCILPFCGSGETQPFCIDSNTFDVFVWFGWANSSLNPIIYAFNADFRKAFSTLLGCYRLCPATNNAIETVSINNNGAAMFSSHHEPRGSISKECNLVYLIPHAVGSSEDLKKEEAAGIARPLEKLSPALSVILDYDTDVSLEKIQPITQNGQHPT
T1 sequence (Q9NR97 whole entry, looked up, one chain of several): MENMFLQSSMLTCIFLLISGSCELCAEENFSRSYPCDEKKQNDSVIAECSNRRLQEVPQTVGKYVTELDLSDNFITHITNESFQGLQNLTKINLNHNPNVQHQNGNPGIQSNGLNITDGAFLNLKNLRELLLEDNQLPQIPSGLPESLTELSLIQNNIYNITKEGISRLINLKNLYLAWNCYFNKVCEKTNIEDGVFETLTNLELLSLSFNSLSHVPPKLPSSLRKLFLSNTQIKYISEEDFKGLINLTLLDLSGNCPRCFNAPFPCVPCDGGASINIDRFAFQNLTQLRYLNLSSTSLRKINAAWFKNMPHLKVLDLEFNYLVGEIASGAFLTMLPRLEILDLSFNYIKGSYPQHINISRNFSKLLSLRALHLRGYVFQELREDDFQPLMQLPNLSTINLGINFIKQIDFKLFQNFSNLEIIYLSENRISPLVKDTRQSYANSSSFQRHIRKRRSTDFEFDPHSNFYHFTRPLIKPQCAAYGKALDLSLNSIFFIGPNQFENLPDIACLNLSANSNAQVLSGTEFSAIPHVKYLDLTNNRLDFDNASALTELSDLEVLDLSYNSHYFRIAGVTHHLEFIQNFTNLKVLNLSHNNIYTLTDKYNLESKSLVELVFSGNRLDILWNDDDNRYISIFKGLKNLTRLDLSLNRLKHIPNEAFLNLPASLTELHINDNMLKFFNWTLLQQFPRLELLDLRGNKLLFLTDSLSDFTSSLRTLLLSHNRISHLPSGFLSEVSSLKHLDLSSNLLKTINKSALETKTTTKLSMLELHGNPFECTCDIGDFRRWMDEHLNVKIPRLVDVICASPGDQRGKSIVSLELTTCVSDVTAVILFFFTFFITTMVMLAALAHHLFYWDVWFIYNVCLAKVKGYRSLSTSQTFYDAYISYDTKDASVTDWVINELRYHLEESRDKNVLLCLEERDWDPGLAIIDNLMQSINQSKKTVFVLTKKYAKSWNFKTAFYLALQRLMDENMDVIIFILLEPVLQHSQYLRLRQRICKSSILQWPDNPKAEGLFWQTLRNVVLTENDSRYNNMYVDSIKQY

## CCC[C@@H](CCO)Nc1nc(N)nc2c(F)cccc12
[1]
  AUClast: 362 ng·h/g
[2]
  Activity: 70 pg/mL
[3]
  Activity: 560 pg/mL
[4]
  Activity: 730 pg/g
[5]
  IC50: > 10 µM
[6]
  Activity: Below limit of detection
[7]
  fold change (FC): 2.6
[8]
  Activity: Active
[9]
  Activity: Active
[10]
  Activity: 535 pg/g
[11]
  Activity: Active
[12]
  fraction unbound at 4.5 h, 5 µM: 0.4
[13]
  Activity: 1690 pg/mL
[14]
  Activity: 700 pg/g
[15]
  MEC: 0.15 µM
[16]
  Activity: 1615 pg/mL
[17]
  Activity: Active
